Results: ChEMBL document CHEMBL4330099, “Lead generation and optimization of novel GPR119 agonists with a spirocyclic cyclohexane structure” (Bioorg Med Chem Lett, 2019)
≈ marks a conversion by molar mass, not a printed value.

How the values were obtained:
[1] = target: T1, Glucose-dependent insulinotropic receptor (Homo sapiens, UniProt Q8TDV5); assay: Agonist activity at human GPR119 expressed in HEK293 cells assessed as intracellular cAMP accumulation after 30 mins by HTRF assay; assay type: functional, cell-based
T1 sequence (Q8TDV5 whole entry): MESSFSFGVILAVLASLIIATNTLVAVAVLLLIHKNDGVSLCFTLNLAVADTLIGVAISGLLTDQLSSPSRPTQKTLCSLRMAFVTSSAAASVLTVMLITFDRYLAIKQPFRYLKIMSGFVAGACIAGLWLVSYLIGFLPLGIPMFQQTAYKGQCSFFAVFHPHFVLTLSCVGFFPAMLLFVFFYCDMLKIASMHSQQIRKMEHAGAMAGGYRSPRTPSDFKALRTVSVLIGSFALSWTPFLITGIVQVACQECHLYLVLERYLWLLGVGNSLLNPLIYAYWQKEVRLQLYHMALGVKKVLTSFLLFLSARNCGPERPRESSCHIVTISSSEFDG
Outline: (§1)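 Anti-cAMP cryptate in lysis buffer was then added for 3 h at room temperature in the dark, and cAMP was read by HTRF. EC50 is the concentration giving 50% of the maximal OEA response; intrinsic activity is expressed as % of OEA (100%).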

[2] = target: T2, Glucose-dependent insulinotropic receptor (Homo sapiens) (UniProt Q8TDV5); assay: Intrinsic activity at human GPR119 expressed in HEK293 cells assessed as intracellular cAMP accumulation after 30 mins by HTRF assay relative to oleoylethanolamide; assay type: functional, cell-based; outline: as §1
T2 sequence (whole entry): T1 sequence (Q8TDV5 whole entry)

[3] = Solubility of the compound in Japanese pharmacopoeia first fluid at pH 1.2; assay type: physicochemical
Outline: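 Solubility was measured in Japanese Pharmacopoeia 1st fluid for dissolution testing, adjusted to pH 1.2.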

[4] = Solubility of the compound in FeSSIF; assay type: physicochemical
[5] = Metabolic stability in rat liver microsomes assessed as parent compound remaining at 5 uM after 1 hr; assay type: ADME, Microsome; details: read-out: Stability
Outline: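 Compound (5 μM) was incubated with rat liver microsomes ([…]) for 1 h. Percent of compound remaining was reported.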

[6] = Metabolic stability in human liver microsomes assessed as parent compound remaining at 5 uM after 1 hr; assay type: ADME, Microsome; details: read-out: Stability
Outline: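 Compound (5 μM) was incubated with human liver microsomes ([…]) for 1 h. Percent of compound remaining was reported.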

CC1(C)C[C@]2(CC[C@H](Oc3ncnc4c3CCN4c3ccc(S(C)(=O)=O)cc3F)CC2)CO1
EC50 [1]: 0.005 µM
Intrinsic activity [2]: 90%
solubility [3]: 18.9 µM (≈ 8.99 µg/mL)
solubility [4]: 15.2 µM (≈ 7.23 µg/mL)

Cc1c(Nc2ccc(C(=O)N(C)C)cc2F)ncnc1O[C@H]1CC[C@]2(CC1)COC(C)(C)C2
remaining at 1 h, 5 µM [5]: 44%
EC50 [1]: 0.033 µM
Intrinsic activity [2]: 101%
solubility [3]: 128 µM (≈ 58.7 µg/mL)
remaining at 1 h, 5 µM [6]: 77%
solubility [4]: 65.2 µM (≈ 29.8 µg/mL)

CC(C)c1c(Nc2ccc(S(C)(=O)=O)cc2F)ncnc1O[C@H]1CC[C@]2(CC1)COC(C)(C)C2
EC50 [1]: 0.098 µM
Intrinsic activity [2]: 61%
solubility [3]: 0.7 µM (≈ 0.344 µg/mL)
solubility [4]: 4.3 µM (≈ 2.11 µg/mL)

CC(O[C@H]1CC[C@]2(CC1)COC(C)(C)C2)c1nc(-c2ccc(S(C)(=O)=O)c(F)c2)no1 (some centres undefined)
EC50 [1]: 0.089 µM
Intrinsic activity [2]: 109%

CC1(C)C[C@]2(CC[C@H](Oc3cc(N4CCc5cc(S(C)(=O)=O)ccc54)ncn3)CC2)CO1
EC50 [1]: 0.015 µM
Intrinsic activity [2]: 87%
solubility [3]: 7 µM (≈ 3.2 µg/mL)
solubility [4]: 19.8 µM (≈ 9.06 µg/mL)

CN(c1ncnc2c1CCN2c1ccc(S(C)(=O)=O)cc1F)[C@H]1CC[C@]2(CC1)COC(C)(C)C2
remaining at 1 h, 5 µM [5]: 94%
EC50 [1]: 0.039 µM
Intrinsic activity [2]: 118%
solubility [3]: > 475 µM
remaining at 1 h, 5 µM [6]: 99%
solubility [4]: 75.3 µM (≈ 36.8 µg/mL)

CC1(C)C[C@]2(CC[C@H](c3nc(COc4ccc(-n5cnnn5)cc4)cs3)CC2)CO1
EC50 [1]: 0.085 µM
Intrinsic activity [2]: 79%

Cc1c(O[C@H]2CC[C@]3(CC2)COC(C)(C)C3)ncnc1N(C)c1ccc(S(C)(=O)=O)cc1F
EC50 [1]: > 1 µM
Intrinsic activity [2]: 17%
solubility [3]: 13 µM (≈ 6.21 µg/mL)
solubility [4]: 42.5 µM (≈ 20.3 µg/mL)

Cc1c(Nc2ccc(S(C)(=O)=O)cc2F)ncnc1O[C@H]1CC[C@]2(CC1)COC(C)(C)C2
EC50 [1]: 0.013 µM
Intrinsic activity [2]: 91%
solubility [3]: 5.3 µM (≈ 2.46 µg/mL)
solubility [4]: 15.8 µM (≈ 7.32 µg/mL)

CN(c1cc(N2CCc3cc(S(C)(=O)=O)ccc32)ncn1)[C@H]1CC[C@]2(CC1)COC(C)(C)C2
remaining at 1 h, 5 µM [5]: 80%
EC50 [1]: 0.016 µM
Intrinsic activity [2]: 108%
solubility [3]: 418 µM (≈ 197 µg/mL)
remaining at 1 h, 5 µM [6]: 89%
solubility [4]: 24.3 µM (≈ 11.4 µg/mL)

Cc1c(Nc2ccc(S(C)(=O)=O)cc2F)ncnc1N(C)[C@H]1CC[C@]2(CC1)COC(C)(C)C2
remaining at 1 h, 5 µM [5]: 93%
EC50 [1]: 0.045 µM
Intrinsic activity [2]: 128%
solubility [3]: > 475 µM
remaining at 1 h, 5 µM [6]: 91%
solubility [4]: 49.8 µM (≈ 23.7 µg/mL)

Cc1c(Nc2ccc(S(C)(=O)=O)cc2)ncnc1O[C@H]1CC[C@]2(CC1)COC(C)(C)C2
EC50 [1]: 0.139 µM
Intrinsic activity [2]: 92%
solubility [3]: 4.4 µM (≈ 1.96 µg/mL)
solubility [4]: 8.6 µM (≈ 3.83 µg/mL)

Cc1c(Oc2ccc(S(C)(=O)=O)cc2F)ncnc1O[C@H]1CC[C@]2(CC1)COC(C)(C)C2
EC50 [1]: 0.059 µM
Intrinsic activity [2]: 62%
solubility [3]: < 0.5 µM
solubility [4]: 33.4 µM (≈ 15.5 µg/mL)

Cc1c(O[C@H]2CC[C@]3(CC2)COC(C)(C)C3)ncnc1N1CCc2cc(S(C)(=O)=O)ccc21
EC50 [1]: > 1 µM
Intrinsic activity [2]: 38%
solubility [3]: 2.8 µM (≈ 1.32 µg/mL)
solubility [4]: 25.5 µM (≈ 12 µg/mL)

CCc1c(Nc2ccc(S(C)(=O)=O)cc2F)ncnc1O[C@H]1CC[C@]2(CC1)COC(C)(C)C2
EC50 [1]: 0.042 µM
Intrinsic activity [2]: 82%
solubility [3]: 4.6 µM (≈ 2.2 µg/mL)
solubility [4]: 67.5 µM (≈ 32.2 µg/mL)
